Experimental data reported in ChEMBL document CHEMBL1152618, “PET-compatible endothelin receptor radioligands: synthesis and first in vitro and in vivo studies” (Bioorg Med Chem, 2009).

Key:
[1] = target: T1, Endothelin receptor type B (Mus musculus, UniProt P48302); assay: Displacement of [125I]ET1 from endothelin B receptor in DBA mouse microsomes; design: species or system Microsome
T1 sequence (P48302 whole entry): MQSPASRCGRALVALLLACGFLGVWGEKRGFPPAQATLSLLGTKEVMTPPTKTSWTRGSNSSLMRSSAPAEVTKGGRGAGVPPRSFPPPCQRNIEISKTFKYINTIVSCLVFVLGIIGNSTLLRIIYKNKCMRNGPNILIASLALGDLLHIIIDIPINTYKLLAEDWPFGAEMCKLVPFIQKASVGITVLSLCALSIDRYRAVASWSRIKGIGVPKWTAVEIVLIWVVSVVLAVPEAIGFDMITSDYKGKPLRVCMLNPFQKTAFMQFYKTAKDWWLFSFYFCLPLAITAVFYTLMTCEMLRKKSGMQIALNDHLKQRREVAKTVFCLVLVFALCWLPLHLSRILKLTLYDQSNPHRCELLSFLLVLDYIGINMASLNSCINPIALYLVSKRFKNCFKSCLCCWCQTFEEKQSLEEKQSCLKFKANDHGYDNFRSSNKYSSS
In short: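 Ventricular microsomes from DBA mice were prepared by homogenization and differential centrifugation in EDTA/HEPES/benzamidine buffers (pH 7.4). 10 µg membranes were incubated with 40 pM [125I]ET-1 and competitor (10 pM–100 µM) in Tris-HCl/154 mM NaCl/ascorbic acid (pH 7.4) at 37 °C for 4 h. Samples were filtered on GF/B and gamma counted. A two-site nonlinear fit gave the low-affinity IC50, which was converted to Ki by Cheng–Prusoff (KD 208 pM).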

Plasma [2] = assay: Stability in C57BL/6 mouse plasma assessed as compound remaining after 5 mins; type: ADME, cell-free
In short: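 C57BL/6 mice (adult, both sexes) were prepared as for biodistribution and given [18F]tracer as a 100 µl tail-vein bolus. Killed by iv pentobarbitone at 5 or 20 min. Cardiac blood was centrifuged, and plasma from two mice was pooled. After acetonitrile protein precipitation, supernatant was spiked with 10 µg unlabeled reference and analyzed by radio-RP-HPLC.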

Rattus norvegicus [3] = assay: Stability in Wistar rat assessed as compound remaining at 40 MBq, iv after 10 mins; type: ADME, organism-based; details: in vivo
In short: (§1)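 Single rat given 40 MBq [18F]tracer as an iv tail-vein bolus. Blood (600–800 µl) was drawn from a tail-artery catheter at 2.5, 10, 20 and 60 min and centrifuged to plasma. Proteins were precipitated with ice-cold acetonitrile. Supernatant was spiked with 10 µg unlabeled reference and analyzed by radio-RP-HPLC.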

Plasma [4] = assay: Stability in Wistar rat plasma assessed as compound remaining at 19 MBq; type: ADME, cell-free
In short: (§2)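 Plasma from one anesthetized male Wistar rat (350 g), taken by cardiac puncture and stored at −20 °C overnight. 0.5 ml samples were incubated with 19 MBq [18F]tracer at 37 °C for 1, 2.5, 20 and 60 min. Protein was precipitated with ice-cold acetonitrile and centrifuged. Pellet and supernatant radioactivity were measured for protein binding. Supernatant was analyzed by gradient radio-RP-HPLC (C18, water/acetonitrile with 0.1% TFA).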

Rattus norvegicus [5] = assay: Stability in Wistar rat assessed as compound remaining at 40 MBq, iv after 2.5 mins; type: ADME, organism-based; details: in vivo; in short: as §1
Plasma [6] = assay: Protein binding in Wistar rat plasma at 19 MBq; type: ADME, cell-free; in short: as §2
[7] = Biodistribution in C57BL/6 mouse duodenal content assessed as drug uptake index at 0.3 to 1 mmol/kg, iv after 30 mins; type: ADME, organism-based; details: in vivo, 0.5 h, in the assay text read “0.3 to 1 nmol/kg” for “0.3 to 1 mmol/kg”
In short: (§3)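 Adult C57BL/6 mice (male and female, 25–30 g), tail-vein cannulated under isoflurane/N2O/O2, allowed ~1 h recovery, conscious under light restraint. [18F]tracer 0.2–2.0 MBq (0.3–1.0 nmol/kg) given as iv bolus. Killed by iv pentobarbitone 200 mg/kg at 30 min. Duodenal contents were moved directly into weighed vials, and duodenal wall was blotted. Gamma counting. Uptake index = (cpm/g tissue)/(cpm injected/g body weight).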

[8] = Drug level in C57BL/6 mouse bile at 6.6 MBq, iv after 3 to 4 mins; type: ADME, organism-based; details: in vivo
In short: (§4)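 Female C57BL/6 mice (22–23 g) under isoflurane 2% anesthesia with tail-vein catheters were imaged two at a time in a quadHIDAC small-animal PET scanner. [18F]tracer (6.6 MBq in 100 µl, saline flush) was injected 30 s after acquisition start. List-mode data were collected for 2 h and reconstructed iteratively. Radioactivity (cps/ml) was read from ROIs over organs in five coronal planes.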

[9] = Drug level in C57BL/6 mouse urine at 6.6 MBq, iv after 5 to 60 mins; type: ADME, organism-based; details: in vivo; in short: as §4
[10] = Biodistribution in C57BL/6 mouse duodenal wall content assessed as drug uptake index at 0.3 to 1 mmol/kg, iv after 30 mins; type: ADME, organism-based; details: in vivo, 0.5 h, in the assay text read “0.3 to 1 nmol/kg” for “0.3 to 1 mmol/kg”; in short: as §3
Plasma [11] = assay: Stability in plasma assessed as compound remaining after 20 mins

Q: With `COc1ccc(C2(O)OC(=O)C(c3ccc4c(c3)OCO4)=C2Cc2cc(OC)c(OC)c(OCCOS(=O)(=O)c3ccc(C)cc3)c2)cc1` (stereo unspecified) as the molecule, how does the Ki [1] read?
A: Its Ki is 1.26 nM.

Q: With `COc1cc(CC2=C(c3ccc4c(c3)OCO4)C(=O)OC2(O)c2ccc(OCCOS(=O)(=O)c3ccc(C)cc3)cc2)cc(OC)c1OC` (stereo unspecified) as the molecule, how does the Ki [1] read?
A: The Ki was 96 nM.

Q: Which Ki [1] does the source give for `COc1cc(CC2=C(c3ccc4c(c3)OCO4)C(=O)OC2(O)c2ccc(OCCBr)cc2)cc(OC)c1OC` (stereo unspecified) here?
A: Its Ki is 72 nM.

Q: For `COc1ccc(C2(O)OC(=O)C(c3ccc4c(c3)OCO4)=C2Cc2cc(OC)c(OC)c(OCCBr)c2)cc1` (stereo unspecified), which Ki [1] is on record?
A: The Ki was 170 nM.

Q: Which Stability (Plasma [2]) does the source give for `COc1ccc(C2(O)OC(=O)C(c3ccc4c(c3)OCO4)=C2Cc2cc(OC)c(OC)c(OCC[18F])c2)cc1` (stereo unspecified) here?
A: Its Stability is “Stable”.

Q: And the Stability (Rattus norvegicus [3])?
A: The Stability was “Stable”.

Q: And the Stability (Plasma [4])?
A: The Stability was “Stable”.

Q: What about the Stability (Rattus norvegicus [5]) of the same molecule?
A: The Stability was “Stable”.

Q: What about the PPB (Plasma [6]) of the same molecule?
A: The PPB was 4.6%.

Q: And the Drug uptake [7]?
A: The Drug uptake was 33.

Q: And the Drug uptake [8]?
A: Its Drug uptake is 6000 cps/ml.

Q: And the Drug uptake [9]?
A: The Drug uptake was 200 cps/ml.

Q: And the Drug uptake [10]?
A: The Drug uptake was 9.

Q: And the Stability (Plasma [11])?
A: The Stability was “Stable”.

Q: Which Ki [1] does the source give for `COc1cc(CC2=C(c3ccc4c(c3)OCO4)C(=O)OC2(O)c2ccc(OCCF)cc2)cc(OC)c1OC` (stereo unspecified) here?
A: Its Ki is 98 nM.

Q: With `COc1ccc(C2(O)OC(=O)C(c3ccc4c(c3)OCO4)=C2Cc2cc(OC)c(OC)c(OCCF)c2)cc1` (stereo unspecified) as the molecule, how does the Ki [1] read?
A: Its Ki is 240 nM.
